From ChEMBL document CHEMBL2062420, “Triazole Appending Agent (TAAG): A New Synthon for Preparing Iodine-Based Molecular Imaging and Radiotherapy Agents” (ACS Med Chem Lett, 2012) come the findings set out here.

Data set [1] is described as follows: Lipophilicity, log D of the compound at pH 7.4. The format is physicochemical. The conditions noted are these: buffer.
Data set [2] deals with Kidney. Put plainly: Drug uptake in NCr nude mouse kidney xenografted with human LNCAP cells at 37 MBq, iv measured 2 hrs post injection by gamma counting. The format is ADME, organism-based. The following applies: in vivo. Put shortly:
(§1)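 Male NCr nude mice bearing LNCap tumours (PSMA-expressing) received 37 MBq of the radioiodinated PSMA-TAAG conjugate via the tail vein. Distribution was followed by scintigraphic imaging at 2 h and 24 h post-injection, with a fused scintigraphic-CT image taken at 23 h.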
(In xenograft studies the graft and the host belong to different species.)

Data set [3] deals with Urinary bladder. Put plainly: Drug uptake in NCr nude mouse bladder xenografted with human LNCAP cells at 37 MBq, iv measured 2 hrs post injection by gamma counting. The format is ADME, organism-based. The following applies: in vivo. A digest of the protocol: as §1
Data set [4] in a line: Drug uptake in NCr nude mouse tumor xenografted with human LNCAP cells measured 1 hr post injection in presence of PSMA inhibition PMPA. The format is ADME, Neoplasm. The conditions noted are these: tumor (human LNCaP xenograft), with PMPA (PSMA inhibitor), amount not stated, read-out: Drug uptake.
A short description of data set [5]: Drug uptake in NCr nude mouse tumor xenografted with human LNCAP cells at 37 MBq, iv measured 2 hrs post injection by gamma counting. The format is ADME, organism-based, Neoplasm. The conditions noted are these: in vivo. A digest of the protocol: as §1
The subject of data set [6] is Thyroid gland. Briefly: Drug uptake in NCr nude mouse thyroid xenografted with human LNCAP cells at 0.63 MBq, iv measured 23 hrs post injection by gamma counting. The format is ADME, organism-based. The following applies: in vivo.
Data set [7] in a line: Drug uptake in NCr nude mouse tumor xenografted with human LNCAP cells at 0.63 MBq, iv measured 1 hrs post injection by gamma counting. The format is ADME, organism-based, Neoplasm. The following applies: in vivo.
A short description of data set [8]: Drug uptake in NCr nude mouse tumor xenografted with human LNCAP cells at 0.63 MBq, iv measured 23 hrs post injection by gamma counting. The format is ADME, organism-based, Neoplasm. The following applies: in vivo.
Data set [9] is described as follows: Drug uptake in NCr nude mouse tumor xenografted with human LNCAP cells at 37 MBq, iv measured 24 hrs post injection by gamma counting. The format is ADME, organism-based, Neoplasm. The following applies: in vivo. Put shortly: as §1
Data set [10] relates to Thyroid gland. Put plainly: Drug uptake in NCr nude mouse thyroid xenografted with human LNCAP cells at 37 MBq, iv measured 24 hrs post injection by gamma counting. The format is ADME, organism-based. The following applies: in vivo. A digest of the protocol: as §1
In data set [11] the test system is Kidney. Briefly: Biodistribution in Balb/c mouse kidneys at 1.37 MBq, iv up to 30 mins by gamma counter. The format is ADME, organism-based. The conditions noted are these: in vivo, 0.5 h.
The test system of the next data set is Liver. Briefly: Biodistribution in Balb/c mouse liver at 1.37 MBq, iv up to 30 mins by gamma counter. The format is ADME, organism-based. The conditions noted are these: in vivo, 0.5 h.
Another data set concerns Lung. Put plainly: Biodistribution in Balb/c mouse lungs at 1.37 MBq, iv up to 30 mins by gamma counter. The format is ADME, organism-based. The conditions noted are these: in vivo, 0.5 h.
Another data set relates to Heart. Briefly: Biodistribution in Balb/c mouse heart at 1.37 MBq, iv up to 30 mins by gamma counter. The format is ADME, organism-based. The following applies: in vivo, 0.5 h.
For another data set, the system named is Brain. Put plainly: Biodistribution in Balb/c mouse brain at 1.37 MBq, iv up to 30 mins by gamma counter. The format is ADME, organism-based. The conditions noted are these: in vivo, 0.5 h.
Another data set concerns Stomach. Put plainly: Biodistribution in Balb/c mouse stomach at 1.37 MBq, iv up to 30 mins by gamma counter. The format is ADME, organism-based. The following applies: in vivo, 0.5 h.
The test system of a further data set is Blood. Briefly: Biodistribution in Balb/c mouse blood at 1.37 MBq, iv up to 30 mins by gamma counter. The format is ADME, organism-based. The following applies: in vivo, 0.5 h.
Data set [12] is described as follows: Stability of the compound in PBS at pH 7.4 after 48 hrs. The format is physicochemical. The following applies: buffer, pH 7.4, 48 h.
Data set [13] deals with Mus musculus. Put plainly: Biodistribution in Balb/c mouse skeletal muscle at 1.37 MBq, iv up to 30 mins by gamma counter. The format is ADME, organism-based, Muscle tissue. The following applies: in vivo, 0.5 h.
Data set [14] concerns Mus musculus. Briefly: Biodistribution in Balb/c mouse small intestine at 1.37 MBq, iv up to 30 mins by gamma counter. The following applies: in vivo, 0.5 h. The format is ADME, organism-based.
Data set [15] deals with Mus musculus. Briefly: Biodistribution in Balb/c mouse large intestine at 1.37 MBq, iv up to 30 mins by gamma counter. The format is ADME, organism-based. The following applies: in vivo, 0.5 h.
In data set [16] the test system is Mus musculus. Briefly: Biodistribution in Balb/c mouse adrenals at 1.37 MBq, iv up to 30 mins by gamma counter. The format is ADME, organism-based, Adrenal tissue. The following applies: in vivo, 0.5 h.
A further data set deals with Bone. Briefly: Biodistribution in Balb/c mouse bone at 1.37 MBq, iv up to 30 mins by gamma counter. The following applies: in vivo, 0.5 h. The format is ADME, organism-based, Bone element.
In data set [17] the test system is Urinary bladder. Put plainly: Biodistribution in Balb/c mouse bladder at 1.37 MBq, iv up to 30 mins by gamma counter. The format is ADME, organism-based. The conditions noted are these: in vivo, 0.5 h.
A further data set deals with Spleen. Briefly: Biodistribution in Balb/c mouse spleen at 1.37 MBq, iv up to 30 mins by gamma counter. The format is ADME, organism-based. The conditions noted are these: in vivo, 0.5 h.
Data set [18] in a line: Stability in PBS at pH 7.4 assessed as deiodination of compound after 48 hrs. The format is physicochemical. The conditions noted are these: buffer, pH 7.4, 48 h.
Data set [19] concerns Thyroid gland. Briefly: Biodistribution in Balb/c mouse thyroid at 1.37 MBq, iv up to 30 mins by gamma counter. The format is ADME, organism-based. The conditions noted are these: in vivo, 0.5 h.

In general, logD refers to the decadic logarithm of the distribution of all forms, ionised or not, between an organic phase and buffer at a given pH. Low values mean a more hydrophilic compound, high ones a more lipophilic compound. `O=C(O)c1ccc(I)cc1` registered a logD in data set [1] of 0.07.

`O=C(O)CC[C@H](NC(=O)N[C@@H](CCCCNC(=O)Cn1cc([123I])nn1)C(=O)O)C(=O)O`: the Drug uptake entry in the data set with Kidney [2] is “Active”; with Urinary bladder [3] it was “Active”; in [5], “Active”; in the data set with Thyroid gland [6] it was 10 % ID/g; in data set [7], 20 % ID/g; in data set [8], 15 % ID/g. Also, the Drug uptake result (in data set [9]; with Thyroid gland [10]) was “Active” each time. In addition, the tissue uptake at 1 h in data set [4] is < 2 %ID/g. For the same molecule, in [1], the logD is -3.23.

Regarding `O=C(O)Cn1cc([123I])nn1`, the Drug uptake result with Kidney [11], in the data set with Liver, in the data set with Lung, in the data set with Heart, in the data set on Brain and in the data set on Stomach was “Not Active” each time. Besides, the Drug uptake entry in the data set on Blood, with Mus musculus [13], in the data set with Mus musculus [14], in the data set on Mus musculus [15], in the data set on Mus musculus [16] and with Bone was “Not Active” in each case. Further, the Drug uptake result with Urinary bladder [17] is “Active”; in the data set on Spleen, “Not Active”; in the data set on Thyroid gland [19] it was “Not Active”. In addition, the Stability entry in [12] and in data set [18] was “Stable” each time. Moreover, the logD in [1] was -2.58.
